Compounds with a hit are over-represented: about 2.3% of the library has one in this group of screens.
OXTR agonist – agonists of human oxytocin receptor | activation, % at 3 µM | CHO-OTR cells, Fluo-8 calcium fluorescence; normalized: DMSO 0%, oxytocin 100% | 320,000 compounds, 0.32% hits;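 active = activation above the mean of all tested compounds plus 3 SD, cutoff set per screening run, cut at about 20% in these data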;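 note: peak over basal fluorescence ratio from a 100 s FLIPR kinetic read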
OXTR potentiate – human OXTR potentiation; P30559; CHO-OTR cells, Fluo-8 calcium fluorescence, potentiator mode; 0% = oxytocin EC15, 100% = EC100; activation, % at 3 µM; 320,000 compounds, 0.061% hits; AID 2445;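 active = activation above that plate's cutoff, the mean activation of tested compounds plus 3 SD, cut at about 6.6% in these data, passing the limit was not always enough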
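Material: human OTR in CHO cells. Compound: 3.0 µM, one dose. Timing: compound 6 min at room temperature before oxytocin, 100 s read. Evaluation: % activation of max/min ratio relative to oxytocin controls. Replication: single well per compound, singlicate. Signal: Fluo-8 calcium dye fluorescence.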
TAAR1 antag – human TAAR1 antagonism | Q96RJ0 | CHO RD-HGA16 TAAR1, Fluo-8 calcium fluorescence, antagonist | inhibition, % at 3 µM | 360,000 compounds, 1.5% hits | AID 624466;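 active = inhibition above a per-plate cutoff, the mean inhibition of test compounds on that plate plus 3 SD, cut at about 49% in these data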
Target sequence (Q96RJ0 whole entry, looked up): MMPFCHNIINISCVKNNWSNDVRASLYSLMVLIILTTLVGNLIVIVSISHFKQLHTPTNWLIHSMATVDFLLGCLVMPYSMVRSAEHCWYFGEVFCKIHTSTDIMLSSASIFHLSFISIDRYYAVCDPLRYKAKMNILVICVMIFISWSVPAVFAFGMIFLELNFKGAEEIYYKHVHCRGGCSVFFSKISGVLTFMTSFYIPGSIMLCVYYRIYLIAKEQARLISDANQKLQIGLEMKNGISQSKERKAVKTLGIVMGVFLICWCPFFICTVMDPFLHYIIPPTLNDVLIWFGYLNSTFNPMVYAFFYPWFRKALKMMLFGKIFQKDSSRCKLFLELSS
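Test system – hTAAR1-expressing CHO RD-HGA16 cells, Gα16-coupled · Also added – β-PEA at EC80 concentration, post-compound challenge · Compound – 3 µM, single point · Incubation – dye loading 75 min at 37 °C, then 30 min room temperature · Measured by – Fluo-8 intracellular calcium dye fluorescence, real-time kinetic reads · Benchmarks – vehicle and agonist controls · Replicates – singlicate, one well per test compound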
V1R ag counter – activates human V1a receptor in oxytocin agonist counter-screen; activation, % at 3 µM; 320,000 compounds, 0.25% hits; P37288; CHO-V1R cells, Fluo-8 calcium fluorescence, agonist mode; 0% DMSO, 100% 3 nM vasopressin;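 active = activation above the mean activation of all tested compounds plus 3 SD, per screening run, cut at about 20% in these data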;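 note: signal is peak over basal fluorescence ratio across a 100 second FLIPR read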
Target sequence (P37288 whole entry, looked up): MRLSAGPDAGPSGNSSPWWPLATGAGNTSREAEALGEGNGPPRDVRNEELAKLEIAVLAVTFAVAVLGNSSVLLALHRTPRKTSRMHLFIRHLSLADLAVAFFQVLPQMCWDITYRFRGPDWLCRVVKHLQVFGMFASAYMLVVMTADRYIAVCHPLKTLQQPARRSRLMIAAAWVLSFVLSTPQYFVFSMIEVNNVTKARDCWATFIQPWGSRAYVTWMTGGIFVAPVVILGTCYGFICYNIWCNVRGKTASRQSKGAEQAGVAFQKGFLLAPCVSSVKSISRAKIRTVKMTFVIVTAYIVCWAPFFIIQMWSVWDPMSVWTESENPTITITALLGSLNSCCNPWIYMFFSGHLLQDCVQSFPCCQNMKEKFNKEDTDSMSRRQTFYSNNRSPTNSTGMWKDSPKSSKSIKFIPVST
TAAR1 agonist – human TAAR1 agonism. 360,000 compounds, 0.99% hits. activation, % at 3 µM. CHO RD-HGA16 TAAR1, Fluo-8 calcium fluorescence; vehicle wells 0%, saturating PEA agonist 100%;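 active = activation above the mean activation of all test compounds in the run plus 3 SD, cut at about 38% in these data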
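Benchmarks: low control DMSO, high control PEA (EC100); System: CHO RD-HGA16 cells carrying human TAAR1 plus Gα16; Detection: Fluo-8 fluorescence, 5 s baseline then 140 s kinetic read; Schedule: 17-24 h plating, Fluo-8 75 min 37 °C, 30 min RT; Read-out basis: % activation from peak over basal fluorescence ratio, DMSO-to-PEA scaled.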
TAAR1 ag conf – human TAAR1 agonism, confirmed; shares compounds with TAAR1 agonist; CHO RD-HGA16 TAAR1, Fluo-8 calcium fluorescence; scaled: DMSO 0%, maximal phenethylamine 100%; activation, % at 3 µM; 2,400 compounds, 82% hits; AID 651783;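 active = activation above a cutoff set at the run's mean compound activation plus 3 SD, cut at about 39% in these data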
Ga16 ag counter – counter-screen for TAAR1 agonists: nonselective agonists in parental cells | shares compounds with TAAR1 agonist | CHO-Ga16 parental, Fluo-8 calcium fluorescence; normalized to maximal ATP response, DMSO zero | activation, % at 3 µM | 2,400 compounds, 50% hits | AID 651787;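 active = activation above the run cutoff, the mean activation over all tested wells plus 3 SD, cut at about 12% in these data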
TAAR1 desensitize – human TAAR1 agonist that also desensitizes the receptor; inhibition, % at 3 µM; shares compounds with TAAR1 agonist; 2,400 compounds, 46% hits; CHO RD-HGA16 hTAAR1, Fluo-8 calcium, beta-PEA response inhibition; AID 651951;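 active = inhibition above the run cutoff, the mean inhibition of all test compounds plus 3 SD, cut at about 49% in these data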;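 note: beta-PEA stimulus applied at its EC80; loss of beta-PEA calcium signal after compound pretreatment read as receptor desensitization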
Ga16 nonsel ant – nonselective Ga16 antagonist in TAAR1 agonist counter-screen. 2,400 compounds, 39% hits. shares compounds with TAAR1 agonist. inhibition, % at 3 µM. CHO-Ga16 ATP-induced calcium, Fluo-8 fluorescence;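 active = inhibition above the plate's mean compound inhibition plus 3 SD, computed per plate, cut at about 22% in these data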
Large screens that a line does not name were inactive (follow-up assays come after a bar, where shown).

CCOC(=O)c1ccc(NS(=O)(=O)c2ccc(SC)cc2)cc1	TAAR1 agonist 46 | TAAR1 ag conf 40 | Ga16 ag counter 19 | TAAR1 desensitize inactive | Ga16 nonsel ant 26
C=CCN=C1NC(c2cccc(F)c2)C(C(=O)OC)=C(C)N1Cc1cccc(C(F)(F)F)c1 (stereo unspecified)	TAAR1 antag 92, TAAR1 agonist 107 (no result: OXTR agonist, OXTR potentiate, V1R ag counter) | TAAR1 ag conf 89 | Ga16 ag counter 55 | TAAR1 desensitize 92 | Ga16 nonsel ant 73
O=C(COC(=O)/C=C/c1ccc([N+](=O)[O-])cc1)NC1CCCCC1	none
COc1ccc(OC(=O)c2ccc(Cl)cc2)c(C(C)=O)c1	none
C=CCn1c(SCC(=O)Nc2cccc(C(=O)OC)c2)nnc1C(C)NC(=O)c1cccs1 (stereo unspecified)	none
CCOC(=O)/C(=C\C=C1/Sc2cc(OCC)c(OCC)cc2N1CC)C(C)=O	OXTR agonist 148.2, TAAR1 antag 62.5, V1R ag counter 92.0, TAAR1 agonist 121.1 | TAAR1 ag conf 166.9 | Ga16 ag counter 225.0 | TAAR1 desensitize 79.5 | Ga16 nonsel ant 85.9
N#CC1=C(N)OC2=C(CC/C2=C\c2ccccc2)C1c1ccccc1 (stereo unspecified)	OXTR agonist 28, TAAR1 antag 71, V1R ag counter 26, TAAR1 agonist 64 | TAAR1 ag conf 46 | Ga16 ag counter 69 | TAAR1 desensitize 67 | Ga16 nonsel ant 77
CN(C)CCCN(C(=O)c1ccc(S(=O)(=O)N2CCCCCC2)cc1)c1nc2ccc(F)cc2s1	TAAR1 agonist 66.9 | TAAR1 ag conf 67.6 | Ga16 ag counter 30.2 | TAAR1 desensitize inactive | Ga16 nonsel ant inactive
OC1CCC(Nc2ccn3nc(-c4cccc(Cl)c4)cc3n2)CC1 (stereo unspecified)	none (no result: OXTR agonist, OXTR potentiate, V1R ag counter)
CN(C[C@@H](CC1CCCCC1)N(C[C@H](Cc1ccccc1)N(CCc1ccccc1)N=O)N=O)N=O	TAAR1 agonist 60 | TAAR1 ag conf 94 | Ga16 ag counter inactive | TAAR1 desensitize inactive | Ga16 nonsel ant inactive
O=C(Nc1ccc(C(=O)O)cc1)Nc1ccc([N+](=O)[O-])cc1	none
COc1ccc(C(C(=O)NC2CCCC2)N(Cc2ccco2)C(=O)c2snc(C(N)=O)c2N)cc1OC (stereo unspecified)	none
CCN1C(=S)N[C@@H](c2ccccc2)C(C(=O)OC)=C1C	none
Cc1ccc(-n2nnnc2SCC(=O)N2CCCCC2)cc1	none
Fc1ccc(-c2cn3cc(C(F)(F)F)cc(Cl)c3n2)cc1	none
O=C(Cc1ccccc1)NC(NCCc1ccccc1)C(Cl)(Cl)Cl (stereo unspecified)	TAAR1 agonist 44 | TAAR1 ag conf 50 | Ga16 ag counter inactive | TAAR1 desensitize inactive | Ga16 nonsel ant inactive
COc1ccc(CN(C(=O)CSc2nnc(-c3ccc(F)cc3)o2)c2ccc(F)cc2)cc1	none
COc1cc2c(c(OC)c1OC)C1(CCCCC1)CC2NS(=O)(=O)C(C)C (stereo unspecified)	TAAR1 antag 49, TAAR1 agonist 92 (no result: OXTR agonist, OXTR potentiate, V1R ag counter) | TAAR1 ag conf inactive | Ga16 ag counter inactive | TAAR1 desensitize inactive | Ga16 nonsel ant inactive
CCN(CC)c1ccc(/C=C/C(=O)C2C(=O)C=C(C)OC2=O)cc1 (stereo unspecified)	OXTR agonist 158, TAAR1 antag 108, V1R ag counter 141, TAAR1 agonist 406 | TAAR1 ag conf 536 | Ga16 ag counter 664 | TAAR1 desensitize 109 | Ga16 nonsel ant 105
CCCN1C(=O)/C(=C/c2c(NCCCOC(C)C)nc3c(C)cccn3c2=O)SC1=S	none (no result: TAAR1 antag, TAAR1 agonist)
CC1(C(=O)NS(=O)(=O)c2ccccc2C(F)(F)F)CCN1C(=O)CCc1ccccc1 (stereo unspecified)	none (no result: OXTR agonist, OXTR potentiate, V1R ag counter)
O=C(Cn1cccc1C(=O)c1ccccc1)NCCC1=CCCCC1	none
COc1ccc(-c2cc(NC(C)=O)c3ncc(-c4ccccc4)n3c2)cc1OC	none (no result: OXTR agonist, OXTR potentiate, V1R ag counter)
COc1cc(OC)c(OC)cc1/C=N/NC(=O)CCc1c(C)n[nH]c1C	none
Cc1ccc(-c2cnc(C(O)c3ccc(C)cc3)[nH]2)cc1 (stereo unspecified)	none (no result: OXTR agonist, OXTR potentiate, V1R ag counter)
COc1ccc(C(=O)NC(=S)NNC(=O)[C@H]2C[C@@H]2c2ccccc2)cc1OC	TAAR1 antag 49, TAAR1 agonist 121 | TAAR1 ag conf 90 | Ga16 ag counter 70 | TAAR1 desensitize 70 | Ga16 nonsel ant 43
CC/C=C\C/C=C\C/C=C\CCCCCCCC(=O)O	none
COC(=O)C1=C[C@@H](C(=O)OC)C2C3=C(C(=O)C24CCCCC4)[C@H](C)n2c(=O)n(C)c(=O)n2[C@@H]3C1 (stereo partly specified)	none
O=C(CC1CCCC1)N[C@H](C(=O)N1CCC[C@H]1C(=O)NCCc1ccccc1Cl)c1ccccc1	TAAR1 antag 53.2, TAAR1 agonist 55.3 (no result: OXTR agonist, OXTR potentiate, V1R ag counter) | TAAR1 ag conf 86.1 | Ga16 ag counter inactive | TAAR1 desensitize 79.5 | Ga16 nonsel ant inactive
Cc1ccc(-c2nc3c(Cl)cc(Cl)cc3c(=O)n2O)cc1	OXTR agonist 23, V1R ag counter 66, TAAR1 agonist 80 | TAAR1 ag conf 49 | Ga16 ag counter 52 | TAAR1 desensitize inactive | Ga16 nonsel ant inactive
Cc1cc(C(=O)CN2C(=O)NC3(CCCc4ccccc43)C2=O)c(C)n1Cc1ccccc1 (stereo unspecified)	none
CCCCNC(=O)CSc1nc2ccc(N3CCOCC3)cc2c(=O)n1CCc1ccccc1	none
NCCc1c(-c2ccccc2)n(-c2ccccc2)c2ccccc12	TAAR1 antag 63, TAAR1 agonist 61 (no result: OXTR agonist, OXTR potentiate, V1R ag counter) | TAAR1 ag conf 85 | Ga16 ag counter 51 | TAAR1 desensitize 96 | Ga16 nonsel ant 34
O=C(CCn1c(=S)[nH]c2cc3c(cc2c1=O)OCO3)NCCc1ccccc1Cl	TAAR1 agonist 74 (no result: OXTR agonist, OXTR potentiate, V1R ag counter) | TAAR1 ag conf 92 | Ga16 ag counter inactive | TAAR1 desensitize 78 | Ga16 nonsel ant inactive
CCC(C)NC(=O)CNC(=O)c1nn(-c2ccc(OC)c(Cl)c2)c(=O)c2ccccc12 (stereo unspecified)	none
Nc1ccc2nc(SCc3cccc(F)c3)sc2c1	none
C=CCN=C1NC(c2cccc(C(F)(F)F)c2)C(C(=O)OC)=C(C)N1Cc1ccccc1C(F)(F)F (stereo unspecified)	none (no result: OXTR agonist, OXTR potentiate, V1R ag counter)
O=C(CN1CCN(c2ccccc2)CC1)Nc1ccccc1C(=O)NCCc1ccccc1	TAAR1 antag 88, TAAR1 agonist 76 (no result: OXTR agonist, OXTR potentiate, V1R ag counter) | TAAR1 ag conf 82 | Ga16 ag counter inactive | TAAR1 desensitize 75 | Ga16 nonsel ant 32
CCc1ccccc1NC(=O)Nc1ccc2c(c1)OCO2	TAAR1 agonist 63.7 | TAAR1 ag conf inactive | Ga16 ag counter inactive | TAAR1 desensitize inactive | Ga16 nonsel ant inactive
COC(=O)CN(c1ccc(OC)cc1)S(=O)(=O)c1ccc(OC)c(OC)c1	none
COc1cc(OC)cc(C(=O)NC(=S)NNC(=O)Cc2cccs2)c1	TAAR1 agonist 80 | TAAR1 ag conf 56 | Ga16 ag counter 37 | TAAR1 desensitize inactive | Ga16 nonsel ant inactive

From PubChem
